The subject of one data set is T. brucei (GVR35-VSL2). The experiment in a line: Mouse model of stage II HAT. Format: in vivo, Trypanosoma brucei. Particulars: single ip dose 40 mg/kg.
A further data set relates to T. cruzi epimastigotes. Nature of the data set: microbe, parasite or virus in culture. Type of data set: cell-based, Trypanosoma cruzi. Particulars: for inhibition of T. cruzi epimastigote proliferation, potency: wild type epimastigotes.
The subject of data set [1] is ubiquitylated proteins in T. cruzi epimastigotes. The experiment in a line: Accumulation of ubiquitylated proteins in T. cruzi epimastigotes. Type of data set: cell-based. Particulars: Trypanosoma cruzi, read-out: ubiquitylation EC50, T. cruzi epimastigotes. Summed up: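 T. cruzi epimastigotes were seeded at 1 × 10^7 cells/well in LIT medium and exposed to DMSO (0.2%) or a range of test compound concentrations for 2–12 h at 27 °C. Cells were pelleted, washed twice in PBS, and lysed for 20 min on ice in Tris pH 7.4/NaCl/1% CHAPS buffer with protease inhibitors and N-ethylmaleimide. Lysates were cleared at 21,000 g, 30 min, 4 °C.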

The target in data set [2] is T1, PSMB4^I29M T. cruzi proteasome (Trypanosoma cruzi, UniProt Q4CU77+Q4D8U7, I29M).
T1 sequence (Q4CU77 1-206 I29M): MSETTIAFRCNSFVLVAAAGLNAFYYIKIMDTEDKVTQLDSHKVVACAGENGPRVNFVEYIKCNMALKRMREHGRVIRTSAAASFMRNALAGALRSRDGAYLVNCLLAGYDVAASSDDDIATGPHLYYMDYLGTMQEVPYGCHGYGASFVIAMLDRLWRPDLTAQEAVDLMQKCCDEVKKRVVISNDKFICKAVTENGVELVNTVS
T1 sequence (Q4D8U7 111-311): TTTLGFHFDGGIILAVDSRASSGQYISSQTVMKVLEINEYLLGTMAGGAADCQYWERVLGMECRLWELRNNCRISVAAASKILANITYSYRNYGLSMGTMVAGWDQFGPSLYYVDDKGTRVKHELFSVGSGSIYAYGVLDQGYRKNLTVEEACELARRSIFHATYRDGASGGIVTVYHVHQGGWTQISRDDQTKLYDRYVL
Nature of the data set: Proteasome proteolytic activities, PSMB4^I29M T. cruzi proteasome. As to conditions: mean ± s.e.m., n=3. Type of data set: biochemical.

One may read the EC50 as the concentration needed to bring the measured effect to its halfway point. Broadly, the IC50 is the point on the concentration scale where inhibition reaches its midpoint. Lower therefore signals inhibition by little substance.

Peptide text beside a SMILES is read from it. * marks the point of attachment. Cbz = O=C(OCc1ccccc1)*

`CC(=O)NCC(=O)O.CC(=O)NCC(=O)O.N=C(N)c1ccc(N=NNc2ccc(C(=N)N)cc2)cc1` [diminazene aceturate]: the “parasite clearance / recrudescence” value in the data set on T. brucei (GVR35-VSL2) is reported as “did not prevent parasite recrudescence 21 days later”. Also, in the data set with T. brucei (GVR35-VSL2) (ex vivo brain imaging), the “parasites in the brain” value is “parasites were clearly detected in the brains”.

As for `CC(C)C[C@@H](C=O)NC(=O)[C@H](CC(C)C)NC(=O)[C@H](CC(C)C)NC(=O)OCc1ccccc1` [MG132] (Cbz-Leu-Leu-Leu-aldehyde), the “inhibition of T. cruzi epimastigote proliferation, potency” value in the data set on T. cruzi epimastigotes was “sub-micromolar potency”.

Regarding `CC(C)C[C@H](NC(=O)[C@H](Cc1ccccc1)NC(=O)c1cnccn1)B(O)O` [bortezomib], the 50% effective concentration (EC50) is 160 nM in the data set with T. cruzi epimastigotes (Trypanosoma cruzi, read-out: growth inhibition EC50 on T. cruzi epimastigotes) and 62 nM in data set [1]. For the same compound, the “inhibition of T. cruzi epimastigote proliferation, potency” value with T. cruzi epimastigotes is recorded as “sub-micromolar potency”. The IC50 in data set [2] (IC50 caspase, caspase-like activity) is 540 ± 12 nM; in data set [2] (IC50 chymotrypsin, chymotrypsin-like activity) it was 260 ± 40 nM; in data set [2] (IC50 trypsin, trypsin-like activity) it was 1600 ± 58 nM.

These data come from publication PMC5161665 (Nature, 2016).
